Only some compounds are listed: those with a hit (about 3.1% of all), similar ones and a draw of the others.
ADAM10 inh: inhibitors of human ADAM10; O14672; recombinant ADAM10, EDANS/DABCYL FRET peptide cleavage, 3 h; inhibition, % at 7 µM; actives 0.62% (n = 370,000);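 active = inhibition above a per-campaign cutoff equal to the mean of compounds falling between control-based bounds plus 3 SD, cut at about 20% in these data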;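 also: 0% = DMSO wells while the 100% control is not disclosed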
MPTP inh: permeability transition pore inhibition; isolated mouse mitochondria, Ca2+ swelling absorbance, 30 min; inhibition, % at 10 µM; actives 1.4% (n = 360,000); AID 602449;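 active = inhibition of 50% or more, scaled per plate between neutral and stimulator controls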;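 also: 0% = DMSO wells given calcium and 100% = 1 mM EGTA wells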
Lipid droplet: modulators of hepatic lipid droplet formation; AML12 mouse hepatocytes, oleate lipid droplets, BODIPY imaging; inhibition, % at 6.5 µM; actives 0.4% (n = 240,000);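 active = lipid droplet intensity inhibited by at least 50%, with more than 500 cells counted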
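Technique: fluorescence imaging, 20x objective, two fields per well / Assay system: AML12 hepatocytes (mouse) / Measure: % inhibition of lipid droplet signal / Doses: 6.5 µM single-point dosing / Incubation: overnight exposure / Reagent: 100 µM oleic acid challenge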
aDG glyco up: increases alpha dystroglycan glycosylation. activation, % at 10 µM. Pro5-aDG cells, alpha-DG glycosylation AlphaScreen (IIH6); 0% Pro5, 100% B10-LARGE cell signal. AID 624168. actives 0.22% (n = 360,000);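 active = activation of at least 8% versus controls, or a plate z-score of at least 8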;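 also: Pro5 are CHO cells carrying HIG-tagged alpha-DG that lacks glycosylation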
V-ATPase pHluor: alters yeast V-ATPase proton transport; S. cerevisiae, pHLuorin cytosolic pH fluorescence; response, % at 10 µM; actives 0.37% (n = 350,000); AID 504577; in the data active = response mostly above about 7.3%, no sharp cut-off; inactive = mostly below about 5.4%; also: actives read high
ADAM17 inh: ADAM17 inhibition, QFRET primary screen | P78536 | recombinant ADAM17, EDANS/DABCYL FRET peptide cleavage | inhibition, % at 6.95 µM | actives 0.83% (n = 370,000);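 active = inhibition above the mean of compounds lying between control limits plus 3 SD, set per campaign, cut at about 8.5% in these data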;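 also: 0% = DMSO-only wells as the low control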
Target sequence (P78536 215-824 limits assumed): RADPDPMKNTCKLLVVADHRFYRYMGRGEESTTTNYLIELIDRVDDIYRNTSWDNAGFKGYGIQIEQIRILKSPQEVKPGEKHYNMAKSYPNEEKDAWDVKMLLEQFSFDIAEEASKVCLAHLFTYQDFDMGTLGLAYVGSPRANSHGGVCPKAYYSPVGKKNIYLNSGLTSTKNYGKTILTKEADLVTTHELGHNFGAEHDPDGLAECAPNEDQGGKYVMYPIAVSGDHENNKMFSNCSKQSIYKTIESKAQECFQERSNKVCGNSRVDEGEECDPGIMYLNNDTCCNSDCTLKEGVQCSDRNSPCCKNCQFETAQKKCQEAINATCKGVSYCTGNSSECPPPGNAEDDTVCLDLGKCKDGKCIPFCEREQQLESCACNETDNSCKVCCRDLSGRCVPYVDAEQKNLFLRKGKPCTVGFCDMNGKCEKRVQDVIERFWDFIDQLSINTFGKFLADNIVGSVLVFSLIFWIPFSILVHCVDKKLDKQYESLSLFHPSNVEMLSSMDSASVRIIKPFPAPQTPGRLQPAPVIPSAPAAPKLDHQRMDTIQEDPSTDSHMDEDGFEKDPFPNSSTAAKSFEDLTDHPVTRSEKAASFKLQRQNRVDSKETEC
VATPase regulator: modulates yeast V-ATPase proton transport | shares compounds with V-ATPase pHluor | S. cerevisiae pHLuorin cytosolic pH | response, % at 10 µM | actives 2% (n = 980) | AID 602197; in the data active = response above about 24%;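 also: plate controls were vehicle wells for no effect and positive control wells for full effect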
Rh123 counter: membrane potential counter-screen of mitochondrial pore inhibitors | inhibition, % at 10 µM | shares compounds with MPTP inh | actives 78% (n = 5,000) | isolated mitochondria, Rhodamine 123 fluorescence; in the data active = inhibition above about 22%;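 also: 0% = DMSO vehicle and 100% = positive control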
MPTP swell DR: MPTP inhibition, dose response swelling confirmation | shares compounds with MPTP inh | isolated mitochondria swelling, absorbance | IC50, µM | actives 58% (n = 780); in the data active = IC50 below about 20 µM
MPTP counter DR: active in counter-screen for permeability transition pore inhibitors; shares compounds with MPTP inh; isolated mitochondria counterscreen, fluorescence read-out; IC50, µM; actives 49% (n = 780); AID 651564; in the data active = IC50 below about 80 µM
aDG conf: alpha-DG glycosylation activation, confirmation. shares compounds with aDG glyco up. Pro5-aDG cells, IIH6 AlphaLISA; scaled to LARGE-overexpressing B10 cells as 100%. activation, % at 10 µM (by protocol). actives 17% (n = 600);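 active = activation of at least 7% in one or more replicates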;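 also: cells exposed to compound for two days before detection; 0% = DMSO-treated Pro5 cells and 100% = DMSO-treated B10-LARGE cells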
ADAM10 confirm: confirmation of inhibitors of human ADAM10. actives 1% (n = 2,100). shares compounds with ADAM10 inh. ADAM10 QFRET peptide cleavage, EDANS fluorescence. inhibition, % at 6.95 µM;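 active = inhibition above about 20% chosen separately for each screening run, limit read from the data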;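 also: 0% = DMSO wells and 100% = marimastat wells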
ADAM17 counter: inhibits human ADAM17 in ADAM10 exosite counter-screen. shares compounds with ADAM10 inh. ADAM17 QFRET peptide cleavage, EDANS fluorescence. inhibition, % at 6.95 µM. actives 0.5% (n = 2,100). AID 743214;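 active = mean triplicate inhibition above the solvent-only control wells' mean plus 3 SD, cut at about 12% in these data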;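 also: 0% = DMSO wells and 100% = marimastat wells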
ADAM10 counter: counter-screen for ADAM17 exosite inhibitors: inhibitors of human ADAM10; recombinant ADAM10, EDANS/DABCYL FRET peptide cleavage, 3 h; shares compounds with ADAM17 inh; AID 743256; inhibition, % at 6.95 µM; actives 47% (n = 2,900);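 active = mean inhibition over the triplicate runs exceeds the activity threshold set in the earlier primary screen, cut at about 20% in these data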;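 also: 0% = DMSO wells and 100% = marimastat wells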
ADAM17 confirm: confirmation of inhibitors of human ADAM17. shares compounds with ADAM17 inh. recombinant ADAM17, EDANS/DABCYL QFRET peptide cleavage. inhibition, % at 6.95 µM. actives 65% (n = 2,900). AID 743257;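 active = mean inhibition across replicates above the hit cutoff set in the primary screen, cut at about 8.5% in these data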;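 also: 0% = DMSO wells and 100% = marimastat wells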
* marks the source's active call; other numbers are inactive results; i = inactive; x = no result shown.

SMILES	ADAM10 inh	MPTP inh	Lipid droplet	aDG glyco up	V-ATPase pHluor	ADAM17 inh	Rh123 counter	others
COc1ccc(OC)c(-c2csc(NC(=O)CSc3ccc([N+](=O)[O-])cc3)n2)c1	23*	56*	1	0	-2	11*	63*	ADAM10 confirm=6;ADAM17 counter=2;ADAM10 counter=29*;ADAM17 confirm=13*
COC(=O)C1CN(CC(C)C)CCS(=O)(=O)N1Cc1ccc(C(F)(F)F)cc1 (stereo unspecified)	3	x	x	x	x	4	x
COC[C@H]1O[C@]2(c3ccccc3)CO[C@H]1[C@@H](/C=C/c1ccccc1)C2	3	x	x	x	x	-2	x
c1ccc(CSc2nnc(SCc3ccccn3)s2)nc1	9	-1	x	0	11*	9.0*	x	VATPase regulator=-1;ADAM10 counter=5;ADAM17 confirm=9
O=C(NCC1CC1(Cl)Cl)Nc1ccc(Cl)c(Cl)c1 (stereo unspecified)	14	62*	-21	0	-4	9.5*	95*	ADAM10 counter=32*;ADAM17 confirm=15*
O=S(=O)(c1ccccc1)N(CC(O)Cn1c2ccccc2c2ccccc21)c1ccccc1 (stereo unspecified)	13	5	x	1	7.8*	14*	x	VATPase regulator=0;ADAM10 counter=12;ADAM17 confirm=17*
CC(CNc1ccc(Cl)cc1)(CNc1ccc(Cl)cc1)[N+](=O)[O-]	14	39	x	0	8.8*	9.9*	x	VATPase regulator=2;ADAM10 counter=25*;ADAM17 confirm=8
CCC(C)c1ccccc1NC(=O)COC(=O)c1ccc2[nH]c3c(c2c1)CCCC3 (stereo unspecified)	2	83*	59*	0	0	11*	73*	ADAM10 counter=-1;ADAM17 confirm=6
Cc1ccc(S(=O)(=O)N(CC(=O)Nc2ccc(Cl)c([N+](=O)[O-])c2)C2CCCCC2)cc1	25*	91*	-3	1	-5	14*	81*	ADAM10 confirm=10;ADAM17 counter=2;ADAM10 counter=25*;ADAM17 confirm=14*
O=C(Nc1cccc(Cl)c1)OC1CCC12CCC(c1ccccc1)CC2 (stereo unspecified)	11	x	x	x	x	4	x
CCOC(=O)c1c(C)[nH]c(C)c1C(=O)COC(=O)/C=C/c1ccc(OC(F)F)cc1	17	0	-29	0	10*	9.3*	x	VATPase regulator=4;ADAM10 counter=21*;ADAM17 confirm=10*
CCOC(=O)c1sc(NC(=O)Nc2ccccc2)cc1C	9	94*	-4	2	1	9.2*	70*	ADAM10 counter=-10;ADAM17 confirm=2
CC(=O)c1c(C)[nH]c(C(=O)OCC(=O)Nc2ccc(Cl)cc2[N+](=O)[O-])c1C	0	91*	-16	8.4*	0	3	93*	aDG conf=1
Cc1ccc(NC(=O)c2cccs2)cc1S(=O)(=O)Nc1cccc(Cl)c1	37*	60*	-9	0	-2	20*	68*	ADAM10 confirm=2;ADAM17 counter=2;ADAM10 counter=11;ADAM17 confirm=6
CC1(C)SC(=S)N(/N=C/c2ccccc2)C1N(O)C(=O)Nc1ccc([N+](=O)[O-])cc1 (stereo unspecified)	22*	101*	21	0	1	6	98*	ADAM10 confirm=3;ADAM17 counter=0
COc1ccc(NC(=O)COC(=O)c2ccc(S(=O)(=O)N(C)c3ccccc3OC)cc2)cc1OC	2	1	3	0	8	1	x	VATPase regulator=0
Cc1cc(NC(=O)c2ccc(NS(=O)(=O)c3ccc(C)c(C)c3)cc2)no1	-2	x	x	x	x	-1	x
COc1cccc(NC(=O)n2ccc3ccc(-c4ccc5cc[nH]c5c4)cc32)c1	-80	x	x	x	x	-33	x
O=C(NC1CCCCN(Cc2cccc(Cl)c2)C1=O)c1ccc(F)cc1 (stereo unspecified)	3	x	x	x	x	2	x
O=C(NCCCNC(=O)c1ccc(F)cc1)c1ccc(F)cc1	2	1	1	0	4	-2	x	VATPase regulator=1
Oc1ccccc1N=N/C(=N/Nc1ccccc1O)c1ccccc1	6	0	x	0	-1	-3	x
Cc1cc(=O)cc(C)n1-c1ccc(Cl)cc1	-1	1	1	0	2	-2	x	VATPase regulator=3
COc1ccc(CN2C(=O)CS/C2=N/N=C/c2ccccc2)cc1	-8	67*	-12	0	1	-4	65*
O=C(/C=C/c1cccc(C(F)(F)F)c1)Nc1cccc(C(F)(F)F)c1	26*	87*	x	0	1	12*	85*	ADAM10 confirm=8;ADAM17 counter=3;ADAM10 counter=29*;ADAM17 confirm=17*
COc1ccccc1NC(=O)c1c(Nc2ccccc2C)sc(C(=O)Nc2cccc(Cl)c2)c1N	21*	87*	0	3	12*	10*	51*	VATPase regulator=-2;ADAM10 confirm=28*;ADAM17 counter=10;ADAM10 counter=20;ADAM17 confirm=14*
SMILES	ADAM10 inh	MPTP inh	Lipid droplet	aDG glyco up	V-ATPase pHluor	ADAM17 inh	Rh123 counter	others
O=C(c1ccc([N+](=O)[O-])o1)N1CCN(c2nc3ccc(F)cc3s2)CC1	-7	-2	x	5.1*	67*	-1	x	VATPase regulator=41*;aDG conf=1
Cc1ccc(N(CC(=O)NCCc2ccc(F)cc2)S(=O)(=O)c2ccc(Cl)c([N+](=O)[O-])c2)c(C)c1	26*	68*	14	0	-1	12*	70*	ADAM10 confirm=11;ADAM17 counter=2;ADAM10 counter=29*;ADAM17 confirm=15*
O=C(NC(=S)Nc1c(Cl)cc(Cl)cc1Cl)c1ccccc1	0	2	x	0	-3	2	x
COc1ccc(S(=O)(=O)NCCc2cn3nc(C)c(C)nc3n2)cc1	i	-1	-1	0	2	-314	x
COc1ccccc1CNC(=O)C[C@H]1CC[C@H]2[C@H](COc3ccc(NS(=O)(=O)c4ccc(C)cc4)cc3C(=O)N2C)O1	-3	x	x	x	x	-2	x
O=C(Cn1ncc2c1-c1ccccc1OC2)Nc1ccc(S(=O)(=O)N2CCCCC2)cc1	22*	0	x	1	12*	10*	x	VATPase regulator=-2;ADAM10 confirm=7;ADAM17 counter=2
COc1cccc(NC2=C(NCCO)C(=O)c3ccccc3C2=O)c1	-8	2	5	0	0	-7	x
COc1ccc(NC(=O)N(C)C[C@H]2OCCCC[C@H](C)Oc3ccc(NC(=O)Nc4ccc5c(c4)OCO5)cc3C(=O)N([C@@H](C)CO)C[C@@H]2C)cc1	18	1	x	1	2	8	x

Screening data (PubChem)
